Assay results as given in ChEMBL document CHEMBL1641444, “Synthesis and evaluation of 6-[1-(2-[(18)F]fluoro-3-pyridyl)-5-methyl-1H-1,2,3-triazol-4-yl]quinoline for positron emission tomography imaging of the metabotropic glutamate receptor type 1 in brain” (Bioorg Med Chem, 2011).

Experiments:
Blood [1] = assay: Biodistribution in blood of Sprague-Dawley rat at 17 MBq, iv after 5 mins by dissection method; format: ADME, organism-based; conditions: in vivo
Outline: (§1)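 The [18F]ligand was given to rats as a saline solution (average 17 MBq, about 0.11 nmol) via the tail vein. Three rats per time point were killed by cervical dislocation at 5, 15 and 30 min. Dissected tissues were gamma-counted with decay correction, and results are expressed as % injected dose per gram of wet tissue.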

Lung [2] = assay: Biodistribution in lung of Sprague-Dawley rat at 17 MBq, iv after 5 mins by dissection method; format: ADME, organism-based; conditions: in vivo
Outline: (§2)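 [¹⁸F]7a in saline (average 17 MBq/200 µL, 0.11 nmol) was given by tail vein. Rats were killed by cervical dislocation at 5, 15 or 30 min, with three rats per time point. Tissue radioactivity was measured by gamma counting, decay-corrected and expressed as %ID per gram of wet tissue.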

Liver [3] = assay: Biodistribution in liver of Sprague-Dawley rat at 17 MBq, iv after 5 mins by dissection method; format: ADME, organism-based; conditions: in vivo; outline: as §2
Muscle tissue [4] = assay: Biodistribution in muscle of Sprague-Dawley rat at 17 MBq, iv after 5 mins by dissection method; format: ADME, organism-based; conditions: in vivo; outline: as §2
Bone [5] = assay: Biodistribution in bone of Sprague-Dawley rat at 17 MBq, iv after 5 mins by dissection method; format: ADME, organism-based, Bone element; conditions: in vivo; outline: as §1
[6] = Biodistribution in whole brain of Sprague-Dawley rat at 17 MBq, iv after 5 mins by dissection method; format: ADME, organism-based; conditions: in vivo; outline: as §2
Cerebellum [7] = assay: Biodistribution in cerebellum of Sprague-Dawley rat at 17 MBq, iv after 5 mins by dissection method; format: ADME, organism-based; conditions: in vivo; outline: as §1
Hippocampus = assay: Biodistribution in hippocampus of Sprague-Dawley rat at 17 MBq, iv after 5 mins by dissection method; format: ADME, organism-based; conditions: in vivo; outline: as §1
Thalamus [8] = assay: Biodistribution in thalamus of Sprague-Dawley rat at 17 MBq, iv after 5 mins by dissection method; format: ADME, organism-based; conditions: in vivo; outline: as §2
Blood [9] = assay: Biodistribution in blood of Sprague-Dawley rat at 17 MBq, iv after 15 mins by dissection method; format: ADME, organism-based; conditions: in vivo, 0.25 h; outline: as §1
Heart = assay: Biodistribution in heart of Sprague-Dawley rat at 17 MBq, iv after 15 mins by dissection method; format: ADME, organism-based; conditions: in vivo, 0.25 h; outline: as §1
Lung [10] = assay: Biodistribution in lung of Sprague-Dawley rat at 17 MBq, iv after 15 mins by dissection method; format: ADME, organism-based; conditions: in vivo, 0.25 h; outline: as §2
Liver [11] = assay: Biodistribution in liver of Sprague-Dawley rat at 17 MBq, iv after 15 mins by dissection method; format: ADME, organism-based; conditions: in vivo, 0.25 h; outline: as §1
[12] = Biodistribution in small intestine of Sprague-Dawley rat at 17 MBq, iv after 15 mins by dissection method; format: ADME, organism-based; conditions: in vivo, 0.25 h; outline: as §2
Pancreas = assay: Biodistribution in pancreas of Sprague-Dawley rat at 17 MBq, iv after 15 mins by dissection method; format: ADME, organism-based; conditions: in vivo, 0.25 h; outline: as §2
Bone [13] = assay: Biodistribution in bone of Sprague-Dawley rat at 17 MBq, iv after 15 mins by dissection method; format: ADME, organism-based, Bone element; conditions: in vivo, 0.25 h; outline: as §1
[14] = Biodistribution in whole brain of Sprague-Dawley rat at 17 MBq, iv after 15 mins by dissection method; format: ADME, organism-based; conditions: in vivo, 0.25 h; outline: as §2
Cerebellum [15] = assay: Biodistribution in cerebellum of Sprague-Dawley rat at 17 MBq, iv after 15 mins by dissection method; format: ADME, organism-based; conditions: in vivo, 0.25 h; outline: as §1
Striatum = assay: Biodistribution in striatum of Sprague-Dawley rat at 17 MBq, iv after 15 mins by dissection method; format: ADME, organism-based; conditions: in vivo, 0.25 h; outline: as §2
[16] = Biodistribution in olfactory bulb of Sprague-Dawley rat at 17 MBq, iv after 15 mins by dissection method; format: ADME, organism-based; conditions: in vivo, 0.25 h; outline: as §2
[17] = Biodistribution in pons-medulla of Sprague-Dawley rat at 17 MBq, iv after 15 mins by dissection method; format: ADME, organism-based; conditions: in vivo, 0.25 h; outline: as §2
Blood [18] = assay: Biodistribution in blood of Sprague-Dawley rat at 17 MBq, iv after 30 mins by dissection method; format: ADME, organism-based; conditions: in vivo, 0.5 h; outline: as §1
Liver [19] = assay: Biodistribution in liver of Sprague-Dawley rat at 17 MBq, iv after 30 mins by dissection method; format: ADME, organism-based; conditions: in vivo, 0.5 h; outline: as §2
Spleen = assay: Biodistribution in spleen of Sprague-Dawley rat at 17 MBq, iv after 30 mins by dissection method; format: ADME, organism-based; conditions: in vivo, 0.5 h; outline: as §2
[20] = Biodistribution in small intestine of Sprague-Dawley rat at 17 MBq, iv after 30 mins by dissection method; format: ADME, organism-based; conditions: in vivo, 0.5 h; outline: as §2
Muscle tissue [21] = assay: Biodistribution in muscle of Sprague-Dawley rat at 17 MBq, iv after 30 mins by dissection method; format: ADME, organism-based; conditions: in vivo, 0.5 h; outline: as §2
Bone [22] = assay: Biodistribution in bone of Sprague-Dawley rat at 17 MBq, iv after 30 mins by dissection method; format: ADME, organism-based, Bone element; conditions: in vivo, 0.5 h; outline: as §1
[23] = Biodistribution in whole brain of Sprague-Dawley rat at 17 MBq, iv after 30 mins by dissection method; format: ADME, organism-based; conditions: in vivo, 0.5 h; outline: as §2
Cerebellum [24] = assay: Biodistribution in cerebellum of Sprague-Dawley rat at 17 MBq, iv after 30 mins by dissection method; format: ADME, organism-based; conditions: in vivo, 0.5 h; outline: as §1
Thalamus [25] = assay: Biodistribution in thalamus of Sprague-Dawley rat at 17 MBq, iv after 30 mins by dissection method; format: ADME, organism-based; conditions: in vivo, 0.5 h; outline: as §2
[26] = Biodistribution in pons-medulla of Sprague-Dawley rat at 17 MBq, iv after 30 mins by dissection method; format: ADME, organism-based; conditions: in vivo, 0.5 h; outline: as §2
[27] = Fraction unbound in Sprague-Dawley rat plasma after 15 mins by ultra-filtration method; format: ADME; conditions: 0.25 h
Outline: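 Plasma protein binding was measured by ultrafiltration. Blood was spun at 3900 rpm for 5 min at 4 °C to obtain plasma. 40 µL of plasma was centrifuged in a filter unit at 2000 rpm for 15 min at 25 °C, and a saline control was run the same way. Free fraction was taken as ultrafiltrate/plasma radioactivity, corrected for a stick factor.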

[28] = Ratio of drug uptake in Sprague-Dawley rat thalamus to medulla at 17 MBq, iv after 10 to 15 mins by small-animal PET; conditions: in vivo
[29] = Ratio of drug uptake in Sprague-Dawley rat striatum to medulla at 17 MBq, iv after 10 to 15 mins by small-animal PET; conditions: in vivo
[30] = Ratio of drug uptake in Sprague-Dawley rat cerebellum to medulla at 17 MBq, iv after 10 to 15 mins by small-animal PET; conditions: in vivo
[31] = Ratio of drug uptake in Sprague-Dawley rat hippocampus to medulla at 17 MBq, iv after 10 to 15 mins by small-animal PET; conditions: in vivo
[32] = Ratio of drug uptake in Sprague-Dawley rat cerebral cortex to medulla at 17 MBq, iv after 10 to 15 mins by small-animal PET; conditions: in vivo
[33] = Metabolic stability in plasma of ddy mouse assessed as reduction of parent compound level at 3.7 MBq, iv after 5 mins by HPLC analysis; parameters: scale not given: the % may be the effect or the level left
[34] = Metabolic stability in plasma of ddy mouse assessed as reduction of parent compound level at 3.7 MBq, iv after 15 mins by HPLC analysis; parameters: scale not given: the % may be the effect or the level left; conditions: 0.25 h
[35] = tested on: Cerebellum (Mus musculus); assay: Metabolic stability in cerebellum of mouse assessed as reduction of parent compound level at 3.7 MBq, iv after 30 mins by HPLC analysis; parameters: scale not given: the % may be the effect or the level left; conditions: in vivo, 0.5 h

Cc1c(-c2ccc3ncccc3c2)nnn1-c1cccnc1[18F]
Drug uptake (Blood [1]): 0.38 % ID/g
Drug uptake (Lung [2]): 0.5 % ID/g
Drug uptake (Liver [3]): 2.3 % ID/g
Drug uptake (Muscle tissue [4]): 0.28 % ID/g
Drug uptake (Bone [5]): 0.22 % ID/g
Drug uptake [6]: 0.52 % ID/g
Drug uptake (Cerebellum [7]): 1.21 % ID/g
Drug uptake (Hippocampus): 0.58 % ID/g
Drug uptake (Thalamus [8]): 0.73 % ID/g
Drug uptake (Blood [9]): 0.26 % ID/g
Drug uptake (Heart): 0.24 % ID/g
Drug uptake (Lung [10]): 0.31 % ID/g
Drug uptake (Liver [11]): 2.04 % ID/g
Drug uptake [12]: 4.64 % ID/g
Drug uptake (Pancreas): 0.34 % ID/g
Drug uptake (Bone [13]): 0.15 % ID/g
Drug uptake [14]: 0.23 % ID/g
Drug uptake (Cerebellum [15]): 0.54 % ID/g
Drug uptake (Striatum): 0.23 % ID/g
Drug uptake [16]: 0.24 % ID/g
Drug uptake [17]: 0.21 % ID/g
Drug uptake (Blood [18]): 0.15 % ID/g
Drug uptake (Liver [19]): 1.93 % ID/g
Drug uptake (Spleen): 0.16 % ID/g
Drug uptake [20]: 1.74 % ID/g
Drug uptake (Muscle tissue [21]): 0.1 % ID/g
Drug uptake (Bone [22]): 0.22 % ID/g
Drug uptake [23]: 0.11 % ID/g
Drug uptake (Cerebellum [24]): 0.2 % ID/g
Drug uptake (Thalamus [25]): 0.1 % ID/g
Drug uptake [26]: 0.13 % ID/g
Activity [27]: 8.5%
Ratio [28]: 1.91
Ratio [29]: 1.55
Ratio [30]: 3.73
Ratio [31]: 1.42
Ratio [32]: 1.31
Stability [33]: 57%
Stability [34]: 23%
Stability [35]: 67%
